Measured values collected from several papers.
Protocols differ between the studies behind these lines.
Read-out: cell growth or viability

Structure (SMILES)	cell line	technique	concentration	time	endpoint	value
N.N.[Cl][Pt][Cl]	HCT-116	MTT		24 h	IC50	255 µM
Fc1ccc2c(-c3nc(Cc4ccccc4)cs3)nn(Cc3ccc(Cl)cc3Cl)c2c1	HCT-116			48 h	IC50	67.6 µM
N.N.[Cl][Pt][Cl]	WSUDLCL2	ATP luminescence	10 µM	72 h	inhibition	100%
O=C1CCC(N2C(=O)c3cccc4c(Cc5cnn(C6CCN(C(=O)C7(O)CCC7)CC6)c5)ccc2c34)C(=O)N1 (centres unmarked)	NCI-H929				IC50	7e-06 µM
N.N.[Cl][Pt][Cl]	SK-OV-3	MTT		72 h	IC50	43.8 µM
N.N.[Cl][Pt][Cl]	HCT-116	MTT		72 h	IC50	8.2 µM
C#CCn1c(C(=O)/C=C/c2ccc(F)cc2)nc2ccccc21	HCT-116	LDH		48 h	IC50	6.51 µM
S=P1(C2CCCCC2)CCCCC1	HCT-116	MTT		72 h	IC50	> 100 µM
O=C1[O][Pt]2([NH][C@@H]3CCCC[C@H]3[NH]2)[O]C1=O	HCT-116	MTT			IC50	0.8 µM
O=C(Nc1ccc(Cl)cc1)Nc1cccc(-c2cn(Cc3ccc(Br)cc3)nn2)c1	PC-9	CCK-8	50 µM	72 h	viability	128%
N.N.[Cl][Pt][Cl]	HCT-116	MTT		48 h	IC50	13.3 µM
